# Measured values as given in ChEMBL document CHEMBL3872225, “Synthesis, binding assays, cytotoxic activity and docking studies of benzimidazole and benzothiophene derivatives with selective affinity for the CB2 cannabinoid receptor” (Eur J Med Chem, 2016).
# Experiments:
# Cannabinoid receptor 1 = Cannabinoid receptor 1 (Homo sapiens, UniProt P21554); experiment: Displacement of [3H]CP-55940 from human recombinant CB1 receptor expressed in HEK293 cell membranes incubated for 1.5 hrs
# In short: (§1)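 Membranes from HEK-293 cells overexpressing human CB1 or CB2 incubated with increasing compound concentrations and 0.5 nM [3H]CP-55,940 at 30 °C for 1.5 h. […] Selectivity index is Ki CB1/Ki CB2.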
# [1] = biological target: Cannabinoid receptor 1 (CB1) (Homo sapiens, UniProt P21554); experiment: Displacement of [3H]CP-55940 from human recombinant CB1 receptor expressed in HEK293 cell membranes at 1 uM incubated for 1.5 hrs relative to control; details: probe [3H]CP-55940
# Chain of Cannabinoid receptor 1 (CB1) (P21554 whole entry): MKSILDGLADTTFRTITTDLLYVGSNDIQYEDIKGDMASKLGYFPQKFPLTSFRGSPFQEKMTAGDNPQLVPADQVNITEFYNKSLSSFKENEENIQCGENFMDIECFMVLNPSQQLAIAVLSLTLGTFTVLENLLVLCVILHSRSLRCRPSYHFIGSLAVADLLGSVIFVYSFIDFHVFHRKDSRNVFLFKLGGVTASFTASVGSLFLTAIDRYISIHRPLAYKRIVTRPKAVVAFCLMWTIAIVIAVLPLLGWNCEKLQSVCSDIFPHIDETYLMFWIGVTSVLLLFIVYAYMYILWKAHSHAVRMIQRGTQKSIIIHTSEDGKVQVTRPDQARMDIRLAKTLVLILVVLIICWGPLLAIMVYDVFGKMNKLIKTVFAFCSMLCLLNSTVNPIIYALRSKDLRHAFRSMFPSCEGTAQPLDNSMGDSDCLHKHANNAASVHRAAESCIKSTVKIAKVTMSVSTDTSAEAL
# In short: (§2)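 Single-point screen on HEK-293 membranes overexpressing human CB1 or CB2. […] Compounds displacing more than 50% at 1 μM went on to full curves.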
# Cannabinoid receptor 2 [2] = biological target: T1, Cannabinoid receptor 2 (Homo sapiens, UniProt P34972); experiment: Displacement of [3H]CP-55940 from human recombinant CB2 receptor expressed in HEK293 cell membranes at 1 uM incubated for 1.5 hrs relative to control; in short: as §2
# T1 sequence (P34972 whole entry): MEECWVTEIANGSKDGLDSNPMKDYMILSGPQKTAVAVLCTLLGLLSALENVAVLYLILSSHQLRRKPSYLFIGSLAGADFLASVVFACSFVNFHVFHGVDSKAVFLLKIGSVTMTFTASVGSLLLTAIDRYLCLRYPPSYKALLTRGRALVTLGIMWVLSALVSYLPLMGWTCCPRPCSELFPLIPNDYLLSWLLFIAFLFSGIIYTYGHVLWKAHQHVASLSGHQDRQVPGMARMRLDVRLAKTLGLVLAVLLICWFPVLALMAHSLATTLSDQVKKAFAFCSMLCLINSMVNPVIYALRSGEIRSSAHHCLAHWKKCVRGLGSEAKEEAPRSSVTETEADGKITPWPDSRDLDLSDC
# Cannabinoid receptor 2 [3] = biological target: T1, Cannabinoid receptor 2; experiment: Displacement of [3H]CP-55940 from human recombinant CB2 receptor expressed in HEK293 cell membranes incubated for 1.5 hrs; in short: as §1
# Homo sapiens = species on record: Homo sapiens; experiment: Selectivity index, ratio of Ki for displacement of [3H]CP-55940 from human recombinant CB1 receptor to Ki for displacement of [3H]CP-55940 from human recombinant CB2 receptor; in short: as §1
# [4] = Cytotoxicity against human HeLa cells assessed as reduction in cell viability measured after 72 hrs by MTT assay; type: functional, cell-based
# In short: (§3)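 Cells kept in RPMI 1640 with 5% FBS, penicillin/streptomycin, 37 °C, 5% CO2. Seeded at 10,000 cells/well, then exposed to compounds at 0.001–10 μM in 5% FBS-RPMI for 72 h at 37 °C. MTT added for 4 h, formazan dissolved overnight in 10% SDS/0.1 mM HCl, absorbance read at 570 nm. […] Etoposide as positive control.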
# [5] = Cytotoxicity against resistant human HCT116 cells assessed as reduction in cell viability measured after 72 hrs by MTT assay; type: functional, cell-based; details: HCT-116, 72 h; in short: as §3
# [6] = Cytotoxicity against African green monkey Vero cells assessed as reduction in cell viability measured after 72 hrs by MTT assay; type: toxicity, cell-based; details: Chlorocebus sabaeus (African green monkey); in short: as §3
# [7] = Cytotoxicity against human HL60 cells assessed as reduction in cell viability measured after 72 hrs by MTT assay; type: functional, cell-based; details: HL-60, 72 h; in short: as §3
# [8] = Cytotoxicity against human H1975-1 cells assessed as reduction in cell viability measured after 72 hrs by MTT assay; type: functional, cell-based; in short: as §3
# Chain of Cannabinoid receptor 1 (P21554 whole entry): as the sequence (P21554 whole entry) above
SMILES,IC50 (Cannabinoid receptor 1),Ki (Cannabinoid receptor 1),"inhibition at 1.5 h, 1 µM [1]",inhibition (Cannabinoid receptor 2 [2]),IC50 (Cannabinoid receptor 2 [3]),Ki (Cannabinoid receptor 2 [3]),Ratio Ki (Homo sapiens),IC50 [4],IC50 [5],IC50 at 72 h [6],IC50 [7],IC50 [8]
CC(C)Cc1sc2ccccc2c1C(=O)c1cccc2ccccc12,1.2 µM,0.7 µM,> 50%,> 50%,2 µM,0.5 µM,1.4,> 10 µM,> 10 µM,> 10 µM,0.072 µM,> 10 µM
O=C(c1cccc2ccccc12)n1c(C2CCCC2)nc2ccccc21,> 10 µM,> 10 µM,> 50%,> 50%,2.9 µM,0.7 µM,> 14,> 10 µM,> 10 µM,> 10 µM,0.106 µM,> 10 µM
CCCc1nc2ccccc2n1C(=O)c1ccc(OC)cc1,> 10 µM,> 10 µM,> 50%,> 50%,7.6 µM,1.9 µM,> 5.26,> 10 µM,0.12 µM,0.3 µM,0.102 µM,> 10 µM
COc1ccc(C(=O)n2c(C)nc3ccccc32)cc1,> 10 µM,> 10 µM,> 50%,> 50%,> 10 µM,> 10 µM,–,> 10 µM,0.01 µM,1.23 µM,0.057 µM,> 10 µM
COc1ccc(C(=O)n2c(C(C)C)nc3ccccc32)cc1,> 10 µM,> 10 µM,> 50%,> 50%,3.2 µM,0.8 µM,> 12.5,> 10 µM,0.19 µM,> 10 µM,0.63 µM,> 10 µM
CCc1sc2ccccc2c1C(=O)c1ccc(OC)cc1,> 10 µM,> 10 µM,> 50%,> 50%,6.6 µM,1.6 µM,> 6.2,> 10 µM,> 10 µM,> 10 µM,0.046 µM,> 10 µM
CCCc1sc2ccccc2c1C(=O)c1ccc(OC)cc1,> 10 µM,> 10 µM,> 50%,> 50%,1.2 µM,0.3 µM,> 33,> 10 µM,> 10 µM,> 10 µM,0.08 µM,> 10 µM
COc1ccc(C(=O)c2c(CC(C)C)sc3ccccc23)cc1,7.6 µM,4.6 µM,> 50%,> 50%,0.7 µM,0.1 µM,46,> 10 µM,> 10 µM,> 10 µM,0.066 µM,> 10 µM
CC(C)c1nc2ccccc2n1C(=O)c1cccc2ccccc12,> 10 µM,> 10 µM,> 50%,> 50%,2.1 µM,0.5 µM,> 20,> 10 µM,4.41 µM,7.23 µM,0.07 µM,> 10 µM
CCCc1nc2ccccc2n1C(=O)c1cccc2ccccc12,> 10 µM,> 10 µM,> 50%,> 50%,> 10 µM,> 10 µM,–,> 10 µM,2.4 µM,> 10 µM,0.1 µM,> 10 µM
Cc1nc2ccccc2n1C(=O)c1cccc2ccccc12,> 10 µM,> 10 µM,> 50%,> 50%,> 10 µM,> 10 µM,–,> 10 µM,> 10 µM,> 10 µM,0.093 µM,> 10 µM
COc1ccc(Cn2c(-c3ccc(OC)cc3)nc3ccccc32)cc1,> 10 µM,> 10 µM,> 50%,> 50%,2.7 µM,0.7 µM,> 14,3.06 µM,1.75 µM,> 10 µM,0.057 µM,> 10 µM
COc1ccc(-c2nc3ccccc3n2C(=O)c2cccc3ccccc23)cc1,8.1 µM,4.9 µM,> 50%,> 50%,7.7 µM,1.9 µM,2.57,> 10 µM,1.7 µM,> 10 µM,0.146 µM,> 10 µM
CC(C)Cc1nc2ccccc2n1C(=O)c1cccc2ccccc12,> 10 µM,> 10 µM,> 50%,> 50%,0.5 µM,0.1 µM,> 100,> 10 µM,2.17 µM,> 10 µM,0.094 µM,> 10 µM
COc1ccc(C(=O)n2c(CC(C)C)nc3ccccc32)cc1,> 10 µM,> 10 µM,> 50%,> 50%,> 10 µM,> 10 µM,–,> 10 µM,3.56 µM,> 10 µM,0.034 µM,> 10 µM
Cc1c(C(=O)c2cccc3ccccc23)c2cccc3c2n1[C@H](CN1CCOCC1)CO3 [WIN-552122],–,–,–,–,–,–,–,0.98 µM,0.92 µM,0.31 µM,0.007 µM,3.8 µM
O=C(c1cccc2ccccc12)n1c(C2CCCCC2)nc2ccccc21,4.9 µM,2.9 µM,> 50%,> 50%,1.7 µM,0.4 µM,7.25,> 10 µM,3.02 µM,> 10 µM,0.22 µM,> 10 µM
CCCCCc1sc2ccccc2c1C(=O)c1ccc(OC)cc1,> 10 µM,> 10 µM,> 50%,> 50%,1.2 µM,0.3 µM,> 33,> 10 µM,> 10 µM,> 10 µM,0.083 µM,> 10 µM
COc1ccc(C(=O)c2c(-c3ccc(OC)cc3)sc3ccccc23)cc1,1.1 µM,0.7 µM,> 50%,> 50%,0.4 µM,0.1 µM,7,> 10 µM,> 10 µM,> 10 µM,0.076 µM,> 10 µM
COc1ccc(C(=O)n2c(C3CCC3)nc3ccccc32)cc1,> 10 µM,> 10 µM,> 50%,> 50%,3.6 µM,0.9 µM,> 11,> 10 µM,> 10 µM,> 10 µM,0.047 µM,> 10 µM
COc1ccc(-c2sc3ccccc3c2C(=O)c2cccc3ccccc23)cc1,8.4 µM,5.1 µM,> 50%,> 50%,1.4 µM,0.3 µM,17,> 10 µM,> 10 µM,> 10 µM,0.071 µM,> 10 µM
COc1ccc(C(=O)n2c(-c3ccc(OC)cc3)nc3ccccc32)cc1,> 10 µM,> 10 µM,> 50%,> 50%,5.9 µM,1.5 µM,> 6.7,> 10 µM,> 10 µM,> 10 µM,0.175 µM,> 10 µM
CCCc1sc2ccccc2c1C(=O)c1cccc2ccccc12,1 µM,0.6 µM,> 50%,> 50%,4.3 µM,1 µM,0.6,> 10 µM,> 10 µM,> 10 µM,0.13 µM,> 10 µM
COc1cc([C@@H]2c3cc4c(cc3[C@@H](O[C@@H]3O[C@@H]5CO[C@@H](C)O[C@H]5[C@H](O)[C@H]3O)[C@H]3COC(=O)[C@H]23)OCO4)cc(OC)c1O [ETOPOSIDE],–,–,–,–,–,–,–,8.2 µM,2.8 µM,1.5 µM,2.1 µM,9.5 µM
